# In the library only some 1.8% were active in any assay of this set; here they are far more common.
# NPY-Y1 antag = antagonists of human neuropeptide Y receptor Y1; P25929; HEK293-CNG Y1 cells, membrane potential fluorescence; NPY at EC95, then isoproterenol; inhibition, % at 3.6 µM; actives 1% (n = 200,000); AID 1040;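 active = inhibition above the campaign mean inhibition of all tested compounds plus 3 SD, cut at about 20% in these data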
# Target sequence (P25929 whole entry, looked up): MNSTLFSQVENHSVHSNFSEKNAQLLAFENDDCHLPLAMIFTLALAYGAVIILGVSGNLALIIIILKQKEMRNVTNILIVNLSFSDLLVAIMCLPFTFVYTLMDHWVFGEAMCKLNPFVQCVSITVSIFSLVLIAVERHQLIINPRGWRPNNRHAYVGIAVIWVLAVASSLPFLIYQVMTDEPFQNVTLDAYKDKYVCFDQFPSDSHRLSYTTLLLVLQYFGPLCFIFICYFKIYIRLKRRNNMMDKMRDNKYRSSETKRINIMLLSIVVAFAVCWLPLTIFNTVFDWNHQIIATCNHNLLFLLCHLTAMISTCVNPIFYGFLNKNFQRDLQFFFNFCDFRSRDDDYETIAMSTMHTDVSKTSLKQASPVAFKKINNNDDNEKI
#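 Test system – HEK293 Y1/CNG channel cell line · Also added – NPY agonist 25 nM, then isoproterenol 1 µM plus Ro 20-1724 25 µM · Compound dosing – one concentration, 3.6 µM, in 0.4% DMSO · Schedule – compound incubation 1 h at room temperature, readout 45 min post-stimulation · Technique – fluorescence, membrane potential probe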
# NPY1 pot ag = human NPY-Y1 potentiation or agonism, primary screen; actives 0.37% (n = 220,000); activation, % at 3.6 µM; P25929; NPY-Y1 expressing cells, potentiator/agonist activation; AID 1304; in the data active = activation above about 33%, passing the limit was not always enough;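 also: cells stimulated with NPY at EC10 then isoproterenol at EC100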
# NPY-Y2 antag = antagonists of human neuropeptide Y receptor Y2. NPY-Y2 expressing cells, antagonist mode. AID 793. P49146. actives 0.99% (n = 140,000). inhibition, % at 2.7 µM
# NPY-Y2 PAM-ag = potentiators or agonists of human neuropeptide Y receptor Y2 | cells expressing NPY-Y2, potentiator/agonist read-out | P49146 | activation, % at 3.6 µM | actives 0.45% (n = 220,000); in the data active = activation above about 27%;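 also: cells stimulated with NPY near EC25 plus isoproterenol at EC100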
# NPY1 antag conf = human NPY-Y1 antagonism, confirmation. shares compounds with NPY-Y1 antag. HEK293-CNG NPY-Y1, membrane potential fluorescence, cAMP; NPY challenge against isoproterenol-raised cAMP. inhibition, % at 3.6 µM. actives 21% (n = 1,200). AID 1254; in the data active = inhibition above about 20%
# NPY2 antag ctr = human NPY-Y2 antagonism in NPY-Y1 counter-screen. inhibition, % at 3.6 µM. HEK293 NPY-Y2 CNG membrane potential fluorescence; cells given NPY, then isoproterenol. shares compounds with NPY-Y1 antag. actives 28% (n = 1,200). AID 1255
# Numbers stand for hits; n = inactive; x = no result shown; ! = a repeat was not active. Rule as the data show it, unless noted: active = inhibition above about 17%; inactive = the rest.
SMILES,NPY-Y1 antag,NPY1 pot ag,NPY-Y2 antag,NPY-Y2 PAM-ag,NPY1 antag conf,NPY2 antag ctr
Cc1c(Cl)c(C(F)(F)F)nn1CC(=O)NCc1ccco1,n,n,x,n,x,x
O=C(CSc1nnc(-c2cccs2)o1)c1cccs1,n,n,n,n,x,x
N=c1n(CCN2CCOCC2)c2ccccc2n1CC(O)COc1ccccc1 (centres undefined),n,n,n,n,x,x
Cc1cc2ncn(C(=O)c3c(-c4ccccc4Cl)noc3C)c2cc1C,n,n,n,n,x,x
CCN(CC)S(=O)(=O)c1ccc(/C=C/C(=O)Nc2ccc(F)cc2F)cc1,n,n,n,n,x,x
CC1CCN(CCCNC(=O)c2cn(C)c3ccc(S(=O)(=O)N4CCCC4)cc3c2=O)CC1,28,n,n,n,n,n
Cc1ccc(Cl)cc1N1CCN(CC(O)COC(C)C)CC1 (centres undefined),x,n,x,n,x,x
O=C(COC(=O)c1ccc(Cl)cc1O)NCCN1C(=O)CSC1=O,x,n,x,n,x,x
COc1ccc(NS(=O)(=O)c2ccc(OC)c(OC)c2)cc1OC,n,n,n,n,x,x
CSc1ccccc1NC(=O)CSCc1ccc(Br)cc1,27,n,n,n,n,n
COCCCNCCCCOc1ccc(C)cc1[N+](=O)[O-],n,n,n,n,x,x
COc1cccc(CNC23CC4CC(CC(C4)C2)C3)c1OCc1ccccc1,164.8,n,x,n,114.2,84.2
Cc1ccc(NC(=O)NCc2ccc3c(c2)OCO3)cc1C,n,n,x,n,x,x
O=S(=O)(Nc1ccc(Cl)cc1)c1ccc2c(c1)CCO2,x,n,x,n,x,x
CCN1/C(=C/C=C/c2oc3ccc4ccccc4c3[n+]2CC)Oc2ccc3ccccc3c21,35.4,n,x,n,30.2,29.5
CCOC(=O)C1CCN(C(=O)CCS(=O)(=O)c2ccc3c(c2)CC(C)N3C(=O)CC)CC1 (centres undefined),36.8,n,x,n,n,n
Cc1ccc(-c2csc3nc4c5ccccc5c(NCCCN(C)C)nn4c(=O)c23)cc1,24,n,x,n,24,26
Cc1ccc(S(=O)(=O)N2CCN(S(=O)(=O)N3CCCCCC3)CC2)cc1,n,n,x,n,x,x
OCC1(Cc2ccccc2)CCN(C2CCN(c3ccc(F)c(F)c3)CC2)CC1,n,n,x,n,x,x
CC/C(=N\NC(=O)c1ccc(N(C)C)cc1)c1ccccc1,n,n,n,n,x,x
Cc1ccc(N2C(=O)c3ccccc3NC2C(C)Cc2ccc3c(c2)OCO3)cc1 (centres undefined),44.0,n,n,n,119.8,108.2
CN(C)Cc1ccc(F)cc1Sc1ccc(Cl)cc1Cl,22.1,n,n,n,n,n
O=C(COc1ccc2ccccc2c1)NCCc1ccc2c(c1)OCCO2,25,n,n,n,n,n
CCCCOc1cccc(OCCCC)c1C(=O)Nc1cc(C)on1,51,n,n,n,22,n
COC(=O)c1ccc(C(C(=O)NC2CCCCC2)N(CCc2ccccc2)C(=O)Cc2cccs2)cc1 (centres undefined),n,n,n,n,x,x
SMILES,NPY-Y1 antag,NPY1 pot ag,NPY-Y2 antag,NPY-Y2 PAM-ag,NPY1 antag conf,NPY2 antag ctr
CC(=O)Nc1ccccc1-c1nc2ccccc2nc1OCC(=O)c1ccc2ccccc2c1,21,n,n,n,n,n
O=C(CSc1nnc(Nc2ccccc2)s1)Nc1cccc(S(=O)(=O)N2CCCCC2)c1,n,n,n,n,x,x
CC(C)NC(=O)c1onc(CSc2cccc3ccccc23)c1C(=O)O,22,n,n,n,n,n
Cc1ccc2oc(-c3cccc(NC(=O)/C=C/c4cccc([N+](=O)[O-])c4)c3C)nc2c1,n,n,n,n,x,x
CC1(c2ccccc2)CC(C)(C)N(C(=O)C2CCCO2)c2ccccc21 (centres undefined),27,n,n,n,n,n
CC(=O)OCC[N+](C)(C)C,27,n,n,n,29,18!
O=C(O)CC(c1ccc(Cl)cc1)N1C(=O)CCC1=O (centres undefined),n,n,n,n,x,x
COCCOC(=O)c1[nH]c2c(c1C)C(=O)CC(c1cccs1)C2 (centres undefined),n,n,x,n,x,x
CCC(C)(C)n1nnnc1CN(Cc1ccc(Cl)cc1)Cc1ccco1,24.3,n,n,n,n,n
CCN(CC)S(=O)(=O)c1ccc(NS(=O)(=O)CC23CCC(CC2=O)C3(C)C)cc1 (centres undefined),n,n,n,n,x,x
CC(=O)N(Cc1cccs1)Cc1cc2cc(C)c(C)cc2nc1Cl,n,n,x,n,x,x
N#CC(c1ccc(Cl)nn1)c1c(F)cccc1Cl (centres undefined),n,n,x,n,x,x
O=C(Nc1cccc(Cl)c1)C1C2CCC3C(CCC21)C3(Cl)Cl (centres undefined),33,n,n,n,n,n
CCc1nn2cc(-c3ccccc3)nc2s1,28,n,n,n,n,n
Cc1cc(=O)oc2cc(OCc3ccc(C(=O)OCC(=O)Nc4ccc(N(C)C)cc4)cc3)ccc12,n,n,x,n,x,x
O=C(Nc1ccccc1N1CCN(c2ccccc2)CC1)c1ccccc1,41,n,x,n,34,20
CCOC(=O)c1c(NC(C)=O)sc2c(OCC(O)CN(CC)CC)c(Br)ccc12 (centres undefined),80,n,x,n,104,117
O=C(c1ccc(Cl)cc1)C1CCCN(Cc2cccn2-c2ccccn2)C1 (centres undefined),59,n,x,n,32,31
CCn1c(=N)n(CC(O)c2ccccc2)c2ccccc21 (centres undefined),n,n,n,n,x,x
N#Cc1ccc(CSc2nnc(-c3ccccc3)n2Cc2ccco2)cc1,32.8,n,n,n,n,n
O=C(CCCCN1CCCCC1)c1ccc2c(c1)Cc1ccccc1-2,24.2,n,x,n,n,n
Cc1ccc(C)c(Cn2c(CO)nc3ccccc32)c1,21,n,n,n,n,n
COc1ccc(-n2c(CCC(=O)O)ccc2-c2ccccc2)cc1,26.6,n,x,n,n,n
CC1CCCCC1NC(=O)CN1C(=O)CSc2cc(S(=O)(=O)N3CCCCCC3)ccc21 (centres undefined),31.3,n,n,n,n,n
CCCCN1C(=S)NC[C@@H]1Cc1ccccc1,n,n,x,n,x,x
SMILES,NPY-Y1 antag,NPY1 pot ag,NPY-Y2 antag,NPY-Y2 PAM-ag,NPY1 antag conf,NPY2 antag ctr
Cc1nc2ccc(F)cc2cc1C(=O)NCc1ccco1,n,n,n,n,x,x
CCOC(=O)C1(CC2CCCCO2)CCN(C2CCSCC2)CC1 (centres undefined),34,n,x,n,n,n
CCOc1ccc(C(=O)NCC(=O)Nc2ccc(N3CCOCC3)cc2)cc1OCC,n,n,x,n,x,x
O=C(COc1ccc(Cl)cc1)Nc1nnc(C2=COCCO2)o1,22.1,n,x,n,n,n
COCCN(CC(=O)NC1CCCCC1)C(=O)CSc1nc2ccccc2o1,n,n,n,n,x,x
CCC(C)(C)n1nnnc1CN(Cc1ccco1)Cc1cc2cc3c(cc2[nH]c1=O)OCO3,n,n,n,n,x,x
COc1ccc(CCN(Cc2ccccn2)C(=S)Nc2ccccc2Cl)cc1OC,27.9,n,x,n,n,n
CN(C)/C=C/c1oc2ccc(O)cc2c1[N+](=O)[O-],n,n,x,n,x,x
Cc1noc(C)c1CSc1nnc(-c2ccccc2F)n1CCc1ccccc1,20,n,n,n,n,n

# From PubChem
